Source: PubChem (Sanford-Burnham Center for Chemical Genomics)
SENP8 block-1: inhibitors of human SENP8 protease; recombinant SENP8, Nedd8 substrate fluorescence; Q96LD8; 360,000 compounds, 0.64% hits; AID 602440; inhibition, % at 20 µM; in the data active means inhibition mostly above about 40%, no sharp cut-off; inactive means mostly below about 27%
SENP8 block-2: blocks the human protease SENP8 | Q96LD8 | purified SENP8, Z-RLRGG-aminoluciferin cleavage, luminescence | inhibition, % at 10 µM | 330,000 compounds, 1.2% hits; in the data active means inhibition above about 50%
SENP6 block: inhibitors of human SENP6 protease | Q9GZR1 | Recombinant SENP6 catalytic domain, aminoluciferin luminescence | inhibition, % at 10 µM | 330,000 compounds, 1.8% hits | AID 2599;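 active means inhibition above about 50% at the single tested dose, limit read from the data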;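 further: plate controls were DMSO wells with enzyme for no effect and DMSO wells lacking enzyme for full effect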
SENP1 inh: SENP1 (human) catalytic domain inhibition. recombinant SENP1 catalytic domain, CyPet-SUMO1-YPet FRET cleavage. inhibition, % at 10 µM. 360,000 compounds, 0.21% hits;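 active means inhibition at least 30% at 10 µM, raw YFP signal under a set limit, fluorescence ratio 0.5 to 1.5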;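 further: 0% = enzyme with DMSO and 100% = no enzyme wells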
Target sequence (Q9P0U3 419-644 limits assumed): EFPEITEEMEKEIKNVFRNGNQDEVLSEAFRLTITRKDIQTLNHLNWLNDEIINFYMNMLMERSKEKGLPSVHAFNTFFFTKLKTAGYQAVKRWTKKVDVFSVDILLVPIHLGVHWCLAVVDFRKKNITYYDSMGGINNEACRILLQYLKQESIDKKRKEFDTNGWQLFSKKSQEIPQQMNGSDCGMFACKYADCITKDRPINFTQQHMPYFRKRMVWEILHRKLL
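Compound: 10 µM single point, 0.5% DMSO; Test system: hSENP1 catalytic domain, recombinant; Timing: 50 min reaction at room temperature; Technique: FRET, CFP and YFP emission; Control set: no-enzyme wells low, DMSO-plus-enzyme wells high control.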
SENP7 block: inhibitors of human SENP7 protease | Q9BQF6 | recombinant SENP7, Z-RLRGG-aminoluciferin luminescence, 40 min | inhibition, % at 5 µM | 330,000 compounds, 1.5% hits | AID 434973;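 active means inhibition above about 50% at the single test dose, limit read from the data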;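 further: plate controls were DMSO with enzyme for no effect and no enzyme buffer wells for full effect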
SENP8 confirm: human SENP8 inhibition, confirmed; shares compounds with SENP7 block; Recombinant SENP8, Z-RLRGG-aminoluciferin luminescence, 60 min; inhibition, % at 12.5 µM; 6,200 compounds, 40% hits; AID 488912;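 active means mean inhibition across replicates above about 50%, limit read from the data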
SENP6 confirm: confirmation of human SENP6 protease inhibitors; shares compounds with SENP7 block; recombinant SENP6, Z-RLRGG-aminoluciferin luminescence; inhibition, % at 12.5 µM; 6,200 compounds, 58% hits; AID 488915
SENP7 confirm: human SENP7 inhibition, confirmed. inhibition, % at 12.5 µM. shares compounds with SENP7 block. 6,200 compounds, 69% hits. recombinant SENP7, Z-RLRGG-aminoluciferin luminescence, 40 min
Casp3 SENP sel: selectivity test for SENP inhibitors: human caspase-3 inhibition. shares compounds with SENP7 block. purified caspase-3, Z-DEVD-aminoluciferin luminescence, 60 min. inhibition, % at 12.5 µM. 6,200 compounds, 60% hits;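 active means mean inhibition above about 50%, limit read from the data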;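 further: plate controls were enzyme with DMSO for no effect and wells without caspase-3 for full effect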
Target sequence (P42574 28-227 limits assumed): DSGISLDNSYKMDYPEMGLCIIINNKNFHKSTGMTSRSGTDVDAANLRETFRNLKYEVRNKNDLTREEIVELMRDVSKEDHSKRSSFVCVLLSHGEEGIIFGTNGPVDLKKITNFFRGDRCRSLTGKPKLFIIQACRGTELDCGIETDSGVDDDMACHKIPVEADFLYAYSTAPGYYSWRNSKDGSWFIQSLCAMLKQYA
Luc interf: luminescence interference (SENP counter-screen) | shares compounds with SENP7 block | 6,200 compounds, 39% hits | AID 488919 | Pre-incubated SENP8/Z-RLRGG-aminoluciferin, luciferase luminescence interference | inhibition, % at 12.5 µM;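 active means mean inhibition above about 50% when retested at one dose, limit read from the data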;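 further: plate controls were DMSO wells with completed reaction for no effect and substrate without enzyme for full effect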
* hit, by the source's call; . = not tested or not shown. Sampled rows, rich in hits. Any-hit rate of the full collection: about 2.5%.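 How the source made its calls, unless noted: active means mean inhibition above about 50% in the one-dose retest (limit read from the data); inactive means the rest.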

SMILES	SENP8 block-1	SENP8 block-2	SENP6 block	SENP1 inh	SENP7 block	SENP8 confirm	SENP6 confirm	SENP7 confirm	Casp3 SENP sel	Luc interf
COc1cc(-c2nc3ccccc3s2)ccc1O	-272	94*	94*	-171	89*	95*	96*	102*	88*	95*
CSc1ccccc1-c1nnc(-c2ccc(C)cc2)o1	-165	26	48	0	31	.	.	.	.	.
COc1ccc(-c2cc(-c3cc(C)ccc3O)[nH]n2)cc1	-1	56*	72*	1	61*	75*	74*	88*	19	39
O=C(Cn1cnc(S(=O)(=O)N2CCCC2)c1)Nc1cccc(F)c1	4	9	13	4	2	.	.	.	.	.
COc1ccc2c(CC(=O)OCC(=O)N3CCc4ccccc43)coc2c1	9	0	-3	0	1	.	.	.	.	.
O=C(Nc1ccc(NC(=O)c2cccs2)c(Cl)c1)c1cccs1	3	50	63*	1	53*	48	51*	80*	48	46
O=C(ONC(=O)C1CCCCC1C(=O)NOC(=O)c1ccccc1)c1ccccc1 (stereo unspecified)	-4	.	.	3	.	.	.	.	.	.
CCCC(=O)Nc1ccc2oc(-c3ccc(OC)c(Br)c3)nc2c1	-274	-20	21	-9	51*	-7	0	2	6	5
CCOC(=O)c1ccc(S(=O)(=O)NNC(=O)c2ccc3c(c2)nc(C)n3CC)cc1	4	-3	-11	3	3	.	.	.	.	.
COc1ccc(S(=O)(=O)N2CCCCC2c2cc(C(=O)N3CCOCC3)no2)cc1 (stereo unspecified)	15	.	.	1	.	.	.	.	.	.
CC1(C)Oc2ccc(NC(=O)C3COc4ccccc4O3)cc2O1 (stereo unspecified)	30	27	66*	-1	48	72*	72*	93*	71*	77*
COc1cc(-c2nnc(-c3ccccc3)o2)cc(OC)c1OC	-494	4	-1	0	1	.	.	.	.	.
O=C(O)c1ccc(N/N=C/c2ccc(OC(=O)c3ccccc3Cl)cc2)cc1	-22	90*	91*	-2	47	76*	96*	98*	45	7
O=C(NC(=S)Nc1ccccc1C(=O)O)c1cncc(Br)c1	-72	11	3	-3	-1	.	.	.	.	.
COc1ccc(-c2cc(C(=O)Nc3c(F)cc(F)cc3Br)no2)cc1	-1	-5	-26	0	0	.	.	.	.	.
CCn1c(SCC(=O)N/N=C/c2ccccc2OCC(=O)O)nnc1-c1ccccc1	.	1	70*	.	-4	-3	0	-3	6	7
Cc1cc(Br)ccc1NC(=O)c1ccccc1-c1ccccc1	18	2	11	1	14	.	.	.	.	.
Cc1ccc(NC(=O)/C(Cl)=C/c2ccccc2)cc1C	14	67*	86*	1	81*	2	80*	96*	54*	37
CCCn1c(N)c(NCCN2CCOCC2)c(=O)n(CC(=O)NCc2ccccc2)c1=O	3	-2	-20	-2	1	.	.	.	.	.
O=C(Nc1ccc2[nH]ncc2c1)c1cccc(F)c1	15	-14	0	2	1	.	.	.	.	.
O=C(NCc1ccccc1F)c1ccc2c(c1)OCO2	4	-11	-4	1	-6	.	.	.	.	.
Cc1cccc(/C(N)=N/OC(=O)c2cccnc2)c1	25	49	69*	-1	80*	47	54*	85*	84*	58*
Cc1ccc(C(=O)Nc2nc(=O)n(C)s2)cc1	6	6	49	-2	38	.	.	.	.	.
